The text below walks through data of ChEMBL document CHEMBL1138230, “Synthesis and SAR comparison of regioisomeric aryl naphthyridines as potent mGlu5 receptor antagonists” (Bioorg Med Chem Lett, 2007).

Chain of Metabotropic glutamate receptor 5 (P31424 whole entry): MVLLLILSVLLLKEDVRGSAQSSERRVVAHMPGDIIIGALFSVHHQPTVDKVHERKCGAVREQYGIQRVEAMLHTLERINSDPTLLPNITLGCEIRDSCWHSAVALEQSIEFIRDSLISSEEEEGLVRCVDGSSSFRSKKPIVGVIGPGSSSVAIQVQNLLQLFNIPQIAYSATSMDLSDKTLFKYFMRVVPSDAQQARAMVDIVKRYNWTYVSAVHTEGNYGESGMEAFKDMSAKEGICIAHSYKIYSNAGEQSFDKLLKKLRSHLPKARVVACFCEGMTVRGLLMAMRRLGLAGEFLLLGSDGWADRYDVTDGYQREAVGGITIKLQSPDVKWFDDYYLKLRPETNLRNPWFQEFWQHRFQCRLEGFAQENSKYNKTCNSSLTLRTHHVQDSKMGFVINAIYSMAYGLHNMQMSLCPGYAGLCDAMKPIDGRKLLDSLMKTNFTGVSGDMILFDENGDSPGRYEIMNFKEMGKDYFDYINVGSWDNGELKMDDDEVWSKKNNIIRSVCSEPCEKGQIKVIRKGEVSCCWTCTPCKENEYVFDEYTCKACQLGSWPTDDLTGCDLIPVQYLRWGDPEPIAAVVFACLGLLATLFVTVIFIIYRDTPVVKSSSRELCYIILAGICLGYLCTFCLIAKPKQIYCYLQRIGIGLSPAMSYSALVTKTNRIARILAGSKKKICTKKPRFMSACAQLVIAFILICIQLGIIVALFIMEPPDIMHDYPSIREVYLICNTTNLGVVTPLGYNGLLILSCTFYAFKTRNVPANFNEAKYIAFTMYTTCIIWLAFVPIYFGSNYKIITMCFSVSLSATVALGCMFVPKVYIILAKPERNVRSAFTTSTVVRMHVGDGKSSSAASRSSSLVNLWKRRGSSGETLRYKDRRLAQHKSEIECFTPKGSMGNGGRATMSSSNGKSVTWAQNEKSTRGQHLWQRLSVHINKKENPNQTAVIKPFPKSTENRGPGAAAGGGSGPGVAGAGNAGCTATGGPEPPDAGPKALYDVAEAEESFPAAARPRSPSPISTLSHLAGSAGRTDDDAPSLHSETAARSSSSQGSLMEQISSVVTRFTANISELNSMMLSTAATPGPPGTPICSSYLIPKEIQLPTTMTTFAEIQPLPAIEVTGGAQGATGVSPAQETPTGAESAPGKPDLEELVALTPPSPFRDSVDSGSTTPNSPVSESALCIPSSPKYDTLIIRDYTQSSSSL

One data set deals with Rattus norvegicus. Kind of data set: Inhibition of change in hind paw weight distribution in monosodium iodoacetate-induced osteoarthritis rat model at 10 mg/kg, ip after 4 hrs. As to conditions: in vivo; call rule not given here. On the set-up: dose 10 mg/kg, route intraperitoneal. The class given is organism-based.
As to `COc1cc(OC)cc(-c2ccc3ccc(C)nc3n2)c1`, the result was Active.

The next data set has as its target Metabotropic glutamate receptor 5 (Rattus norvegicus, UniProt P31424). The experiment in a line: Antagonist activity at rat mGlu5 receptor expressed in CHO cells assessed as inhibition of quisqualate-stimulated calcium mobilization. Type of data set: functional, cell-based.
Conditions: not given
In outline: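 CHO cells stably expressing rat mGlu5; inhibition of quisqualate-stimulated calcium mobilization read by FLIPR. Values are geometric means of two or more experiments.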
A general note: A change in cytosolic calcium serves as a functional read-out for many receptors and channels.
Usually IC50 stands for the concentration that inhibits the measured activity by half. `Cc1cc(F)cc(-c2cc3ncccc3cn2)c1`: the IC50 was 6570 nM.

Regarding `COc1cc(OC)cc(-c2cc3nc(C)ccc3cn2)c1`, the IC50 amounted to 345 nM.

As to `Cc1ccc2ccc(-c3cccc(C#N)c3)nc2n1`, the IC50 turned out to be 480 nM.

In the case of `COCOc1cc(C#N)cc(-c2cc3ncccc3cn2)c1`, the IC50 was 468 nM.

Take `COc1cc(C#N)cc(-c2cc3ncccc3cn2)c1`: the IC50 worked out at 68 nM.

For the compound `Cc1ccc2ccc(-c3ccccc3)nc2n1`, the IC50 was 664 nM.

Take `Cc1ccc(-c2ccc3cccnc3n2)cc1C`: the IC50 was 45 nM.

As for `Cc1cccc(-c2ccc3ccc(C)nc3n2)c1`, the IC50 came to 277 nM.

As for `Cc1ccc2cnc(-c3ccccc3)cc2n1`, the IC50 was more than 30000 nM.

Take `Cc1cc(F)cc(-c2cc3nc(C)ccc3cn2)c1`: the IC50 turned out to be 2930 nM.

Turning to `COc1cc(C#N)cc(-c2cnc3cccnc3c2)c1`, the IC50 stood at 55 nM.

For `N#Cc1cc(F)cc(-c2cc3ncccc3cn2)c1`, the IC50 was determined as 1590 nM.

As for `N#Cc1cccc(-c2ccc3cccnc3n2)c1`, the IC50 came out at 115 nM.

As to `Cc1cccc(-c2ccc3cccnc3n2)c1`, the concentration for half-maximal inhibition (IC50) is 225 nM.

As to `N#Cc1cccc(-c2cnc3cccnc3c2)c1`, the IC50 was determined as 18600 nM.

Turning to `Cc1ccc2ccc(-c3cccc(Br)c3)nc2n1`, the IC50 is 47.9 nM.

Turning to `Cc1cc(C)cc(-c2cnc3cccnc3c2)c1`, the IC50 is more than 30000 nM.

For `Cc1ccc2ccc(-c3cc(F)cc(F)c3)nc2n1`, the IC50 was 181 nM.

For `COc1cc(OC)cc(-c2ccc3ccc(C)nc3n2)c1`, the IC50 amounted to 51.7 nM.

As for `c1ccc(-c2ccc3cccnc3n2)cc1`, the IC50 stood at 1840 nM.

With `COc1cc(OC)cc(-c2cc3ncccc3cn2)c1`, the IC50 came out at 6070 nM.

In the case of `COc1cccc(-c2cc3nc(C)ccc3cn2)c1`, the IC50 worked out at 7900 nM.

For the compound `c1ccc(-c2cc3ncccc3cn2)cc1`, the IC50 is more than 30000 nM.

With `COc1cc(C#N)cc(-c2cc3nc(C)ccc3cn2)c1`, the IC50 came to 6.19 nM.

Turning to `Cc1ccc(-c2cnc3cccnc3c2)cc1C`, the IC50 was determined as 12000 nM.

Consider `Cc1ccc2ccc(-c3cccc(Cl)c3)nc2n1`, for which the IC50 is 177 nM.

As for `COc1cc(OC)cc(-c2ccc3cccnc3n2)c1`, the IC50 amounted to 67 nM.

Consider `Cc1cccc(-c2cnc3cccnc3c2)c1`, for which the IC50 came to 15700 nM.

Regarding `Cc1cccc(-c2cc3nc(C)ccc3cn2)c1`, the IC50 is 676 nM.

As to `Cc1cccc(-c2cc3ncccc3cn2)c1`, the IC50 was 1270 nM.

Another data set deals with Rattus norvegicus. The experiment in a line: Inhibition of change in hind paw weight distribution in monosodium iodoacetate-induced osteoarthritis rat model at 10 mg/kg, ip after 2 hrs. The class given is organism-based. On the set-up: dose 10 mg/kg, route intraperitoneal. Particulars: in vivo.
On to `COc1cc(OC)cc(-c2ccc3ccc(C)nc3n2)c1`, for which the result was Active.

The test system of another data set is Rattus norvegicus. The experiment in a line: Inhibition of change in hind paw weight distribution in monosodium iodoacetate-induced osteoarthritis rat model at 10 mg/kg, ip after 6 hrs. Type of data set: organism-based. On the set-up: dose 10 mg/kg, route intraperitoneal. As to conditions: in vivo.
Take `COc1cc(OC)cc(-c2ccc3ccc(C)nc3n2)c1`: the result was Active.
